A selection: hits, their analogues and other compounds. The true share with any hit is near 3.7%.
KCNQ1 pot – human KCNQ1 channel potentiation or activation. CHO-K1 KCNQ1, thallium flux FluxOR fluorescence; active compounds read high. 0.35% of 310,000 active. B-score at 10 µM. P51787;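 active means fluorescence ratio B-score, a plate-corrected score, at least three library SD, with initial intensity B-score within 5 SD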
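Doses: Single concentration per compound, DMSO matched to controls | Test system: KCNQ1-transfected CHO-K1 cells | Timing: 90 min dye loading and 20 min compound exposure, both at room temperature | Measured by: Kinetic FluxOR thallium fluorescence, 10-s 1-Hz baseline, 110-s post-stimulus read | Medium: Assay buffer with matched DMSO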
KCNK3 block – human KCNK3 channel inhibition, primary screen | CHO-KCNK3 thallium flux, FluxOR fluorescence; active compounds read low | 0.84% of 340,000 active | O14649 | B-score at 10 µM;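 active means B-score under library mean minus 4 SD, starting fluorescence ratio at most library mean plus 5 SD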;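 further: more negative B-score means stronger inhibition of thallium flux through KCNK3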
Target sequence (O14649 whole entry, looked up): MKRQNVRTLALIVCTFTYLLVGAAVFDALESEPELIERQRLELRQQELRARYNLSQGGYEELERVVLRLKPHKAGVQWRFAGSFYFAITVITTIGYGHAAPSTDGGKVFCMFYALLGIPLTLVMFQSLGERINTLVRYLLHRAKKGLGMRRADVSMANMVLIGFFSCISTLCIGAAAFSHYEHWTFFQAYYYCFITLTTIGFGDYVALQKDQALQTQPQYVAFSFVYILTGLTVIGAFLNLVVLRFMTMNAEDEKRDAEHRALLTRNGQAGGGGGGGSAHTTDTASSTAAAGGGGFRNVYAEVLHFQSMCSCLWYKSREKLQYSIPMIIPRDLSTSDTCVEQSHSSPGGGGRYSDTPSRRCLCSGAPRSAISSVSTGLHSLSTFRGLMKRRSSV
Kir21 block – Kir2.1 (mouse) channel inhibition; B-score at 10 µM; 0.85% of 310,000 active; HEK293-Kir2.1, FluxOR thallium flux fluorescence; active compounds read low;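 active means fluorescence ratio B-score at or below minus 3 SD of library scores, with starting-brightness B-score within 2 SD, cut at about -4.2 in these data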;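 further: channel flux triggered by added potassium and thallium sulfate stimulus; B-score of peak minus minimum fluorescence over baseline after thallium stimulus; more negative B-score means stronger Kir2.1 block with less thallium influx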
KCNK9 block – blocks the human KCNK9 two-pore domain potassium channel; Q9NPC2; HEK293 KCNK9, FluxOR thallium flux fluorescence; active compounds read low; B-score at 10 µM; 1.2% of 310,000 active;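 active means ratio B-score over 3 SD below the library mean, with starting fluorescence within 5 SD of its mean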;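 further: negative B-score means less thallium flux so channel inhibition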
KCNQ1 inh – inhibitors of human KCNQ1 potassium channel; P51787; CHO-K1 KCNQ1, FluxOR thallium flux fluorescence; active compounds read high; B-score at 10 µM; 1.3% of 310,000 active; AID 2642;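 active means compounds whose thallium flux B-score, printed positive for inhibition, exceeds three library SD while starting fluorescence stays within three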;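 further: channel opened by potassium depolarization with thallium stimulus after 20 min compound exposure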
hERG rescue – shields human hERG channel from block by proarrhythmic agents. activation (rescue from dofetilide block), less the hit threshold, % at 10 µM. Q12809. CHO-hERG, FluxOR thallium flux, dofetilide IC70 present. 0.51% of 310,000 active;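 active means activation above the mean of controls blocked by dofetilide plus 5 SD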;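 further: thallium influx through hERG after potassium depolarization seen as dye fluorescence rise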
* marks the source's active call; other numbers are inactive results; i = inactive; · = not tested or not shown.

SMILES	KCNQ1 pot	KCNK3 block	Kir21 block	KCNK9 block	KCNQ1 inh	hERG rescue
O=C(CCNc1cccc(F)c1)c1cccc([N+](=O)[O-])c1	i	i	-0.16	i	8*	-20
CN(CCOc1ccccc1)CC(=O)Nc1cc([N+](=O)[O-])ccc1Cl	i	i	-4.7*	i	i	-12
O=C(c1ccco1)N1CCC(c2nc(-c3ccccc3Cl)no2)CC1	i	i	0.24	i	i	-6
COc1ccc2nc(N)sc2c1	i	i	0.47	i	i	-13
CC(C)NC1=C(Cl)C(=O)c2ccccc2C1=O	i	i	-0.96	i	i	4.9*
CC(NS(=O)(=O)c1cccc(C(=O)N(C)Cc2ccc(N3CCOCC3)cc2)c1)c1ccccc1 (stereo unspecified)	·	i	·	·	·	·
C[C@H]1CN=C(Nc2ccccc2)N1CCCC1CCCCC1	i	i	-0.24	i	i	-8
Fc1ccccc1CNCCC(Cc1ccccc1)c1ccc2c(c1)OCO2 (stereo unspecified)	i	i	-8.7*	i	i	-21
C=CCn1c(O)c(N=NC(=S)Nc2cccc(OC)c2)c2ccccc21	8*	i	-1.9	i	i	25*
Cn1c(Oc2ccc(F)cc2F)c(C=O)c2ccccc21	i	i	-1	i	i	-29
O=[N+]([O-])c1ccc(NCc2ccc(Cl)cc2)nc1	i	i	1.9	i	i	-8
Cc1cccn2c(=O)c3cc(C(=O)NCC4CCCO4)c(=N)n(C4CCCC4)c3nc12 (stereo unspecified)	i	i	0.18	i	i	-10
Cc1nnc(C)n1/N=C/c1cc(Br)cc(Br)c1O	15*	i	-2.6	i	i	12*
COC(=O)C1=CN(Cc2cccs2)C=C(C(=O)OC)C1c1cccc(Cl)c1	i	i	0.09	-7.9*	i	-12
Cc1ccc(NC(=O)COCC(=O)Nc2ccc(F)cc2)cc1	i	i	0.25	i	i	-13
CC(C)CCC(CCNCc1ccccn1)c1ccc2c(c1)OCO2 (stereo unspecified)	i	i	-7.2*	i	i	-16
CC(C)C[C@@H](CN(N=O)[C@@H](Cc1ccccc1)CN(C)N=O)N(CCc1ccccc1)N=O	i	i	0.64	i	i	-3
CCN(c1ccc(NC(=O)c2ccc(Cl)nc2)cc1)C(C)C	i	i	1.1	i	i	5.9*
O=C(O)c1ccccc1NS(=O)(=O)c1cccc(NS(=O)(=O)c2cc(Br)ccc2Br)c1	·	i	·	·	·	·
COc1ccc(/C=N/Nc2cc(C)nc3ccccc23)cc1	i	i	-6.6*	i	i	-17
CC(C)(C)OC(=O)C[C@H]1C/C=C\C[C@H](CC(=O)NCCO)C(=O)N[C@@H](c2ccccc2)COC1=O	·	i	·	·	·	·
CN(C)CCCn1c(=O)n(CCc2ccccc2)c(=O)c2c3c(sc21)CCCCC3	i	i	-3	i	i	-12
CCN(CC)CC#CCC(C)(c1ccccc1)c1ccccc1	i	i	-8.9*	i	i	-8
Cc1nc(SCc2cccc(F)c2)c2oc3ccccc3c2n1	i	i	0.21	i	i	5.0*
CC(=O)Nc1ccc2c(CSc3nnc(N)s3)cc(=O)oc2c1	i	i	1.4	i	i	-6
SMILES	KCNQ1 pot	KCNK3 block	Kir21 block	KCNK9 block	KCNQ1 inh	hERG rescue
CCOC(=O)c1c(C)oc2c(F)c(F)c(F)c(F)c2c1=O	i	i	1.9	i	7*	-23
Cc1cc(C(=O)Nc2sc3c(c2C#N)CCC(C)C3)no1 (stereo unspecified)	i	i	-0.29	i	i	-7
O=C(Nc1nc2n(n1)C(c1ccc(Cl)cc1)CC(c1ccc(Cl)cc1)N2)c1ccco1 (stereo unspecified)	i	·	-0.04	-7.7*	i	-10
c1ccc(-c2ccccc2OCCCCN2CCCCCC2)cc1	i	i	-6.6*	i	i	-12
C/C(=N\NC(=O)c1nnn(-c2nonc2N)c1CN1CCc2ccccc21)c1ccccc1O	i	i	-0.18	i	i	-7
Cc1ccc2[nH]c(=O)c(CN(Cc3ccccc3)C(=S)NCCCN(C)C)cc2c1	i	i	-4.7*	i	i	-18

Source: PubChem BioAssay
